From ChEMBL document CHEMBL1143676, “2,4,6-Trisubstituted pyridines: Synthesis, topoisomerase I and II inhibitory activity, cytotoxicity, and structure-activity relationship” (Bioorg Med Chem, 2007) come the findings set out here.

Activity calls are given as the source filed them. No cut-off for these calls is given here.

Experiment [1] is filed under the species Homo sapiens. Kind of experiment: Inhibition of human topoisomerase 2 at 100 uM.
The species named for experiment [2] is Homo sapiens. In words: Inhibition of human topoisomerase 2 at 20 uM.
Another experiment relates to HCT-15. Kind of experiment: Cytotoxicity against human HCT15 cells after 48 hrs by SRB method. Format: functional, cell-based. To be noted: HCT-15, 48 h. The essentials: (§1)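 SRB assay following the NCI protocol. Cells were kept in log growth with a medium change 24 h before the assay, then trypsinized and seeded at 5 × 10³ (A549, HCT15), 1 × 10⁴ (SK-MEL-2) or 2 × 10⁴ (SK-OV-3) cells/well. After 24 h preincubation at 37 °C in 5% CO₂, compounds in DMSO were added as six 3-fold dilutions (final DMSO <0.5%) for 48 h. Cells were fixed in cold 10% TCA and stained with 0.4% SRB. Bound dye was dissolved in 10 mM Tris (pH 10.5) and absorbance read at 520 nm. Survival fractions came from regression of viability against concentration.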
(In general: The SRB assay estimates cell density from bound dye.)

A further experiment deals with A549. Kind of experiment: Cytotoxicity against human A549 cells after 48 hrs by SRB method. It counts as functional, cell-based. The note with it: A549, 48 h. In a few lines:
as §1

The next experiment relates to SK-OV-3. In words: Cytotoxicity against human SKOV3 cells after 48 hrs by SRB method. To be noted: SK-OV-3, 48 h. It counts as functional, cell-based. The essentials:
as §1

The test system of the next experiment is SK-MEL-2. In words: Cytotoxicity against human SK-MEL-2 cells after 48 hrs by SRB method. It counts as functional, cell-based. The note with it: SK-MEL-2, 48 h. In a few lines: as §1
For experiment [3], the species on record is Bos taurus. Kind of experiment: Inhibition of calf thymus topoisomerase 1 assessed as relaxation of supercoiled plasmid DNA at 100 uM. The essentials: (§2)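 Compound was added at 20 or 100 μM and the mix incubated 30 min at 37 °C. Reactions were stopped with SDS/bromophenol blue/glycerol dye, run on 1% agarose in TAE for 1 h, and stained with ethidium bromide.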

Experiment [4] is filed under the species Bos taurus. In words: Inhibition of calf thymus topoisomerase 1 assessed as relaxation of supercoiled plasmid DNA at 20 uM. In a few lines: as §2

With `c1ccc(-c2cc(-c3ccoc3)cc(-c3ccco3)n2)nc1`, the result in the experiment filed under Homo sapiens [1] and in the experiment listed under Homo sapiens [2] was Active.

A word on the IC50: it is the midpoint of a concentration-inhibition curve. Low readings indicate higher potency, high ones lower potency. For `c1cncc(-c2cc(-c3ccco3)cc(-c3cccs3)n2)c1`, the IC50 with HCT-15 stood at 5.87 µM; with A549, 14.5 µM; in the experiment with SK-OV-3, 5.9 µM; in the experiment with SK-MEL-2, 1.95 µM.

As for `c1csc(-c2cc(-c3ccsc3)cc(-c3ccncc3)n2)c1`, the outcome in the experiment listed under Bos taurus [3] and in the experiment filed under Bos taurus [4] was Active.

`c1csc(-c2cc(-c3ccncc3)nc(-c3cccs3)c2)c1`: the IC50 in the experiment with HCT-15 is 1.72 µM; in the experiment on A549, 4.16 µM; in the experiment on SK-OV-3, 5.75 µM; in the experiment on SK-MEL-2, 3.68 µM.

As for `c1cc(-c2cc(-c3ccsc3)cc(-c3ccsc3)n2)ccn1`, the 50% inhibitory concentration (IC50) turned out to be 2.54 µM in the experiment on HCT-15, 27.8 µM in the experiment with A549, 9.86 µM with SK-OV-3 and 9.76 µM with SK-MEL-2.

Regarding `c1cncc(-c2cc(-c3ccncc3)nc(-c3ccco3)c2)c1`, the result in the experiment filed under Bos taurus [3] and in the experiment filed under Bos taurus [4] was Active.

Consider `c1coc(-c2cc(-c3ccoc3)cc(-c3ccncc3)n2)c1`, for which the result in the experiment listed under Homo sapiens [1] and in the experiment listed under Homo sapiens [2] was Active.

As for `c1cc(-c2cc(-c3ccoc3)cc(-c3ccsc3)n2)ccn1`, the outcome in the experiment filed under Homo sapiens [1] and in the experiment filed under Homo sapiens [2] was Active.

As to `c1cncc(-c2cc(-c3ccsc3)cc(-c3cccs3)n2)c1`, the IC50 worked out at 4.06 µM in the experiment with HCT-15, 2.73 µM in the experiment with A549, 7.49 µM in the experiment with SK-OV-3 and 5.61 µM in the experiment on SK-MEL-2.

With `c1coc(-c2cc(-c3cccs3)cc(-c3ccncc3)n2)c1`, the result in the experiment listed under Bos taurus [3] and in the experiment listed under Bos taurus [4] was Active.

On to `c1cncc(-c2cc(-c3ccncc3)nc(-c3cccs3)c2)c1`, for which the outcome in the experiment listed under Homo sapiens [1] and in the experiment filed under Homo sapiens [2] was Active.

Regarding `c1csc(-c2cc(-c3ccoc3)cc(-c3ccncc3)n2)c1`, the outcome in the experiment listed under Homo sapiens [1] and in the experiment listed under Homo sapiens [2] was Active.

With `COc1cc([C@@H]2c3cc4c(cc3[C@@H](O[C@@H]3O[C@@H]5CO[C@@H](C)O[C@H]5[C@H](O)[C@H]3O)[C@H]3COC(=O)[C@H]23)OCO4)cc(OC)c1O` [ETOPOSIDE], the IC50 in the experiment on HCT-15 is 2.43 µM; in the experiment on A549, 0.32 µM; in the experiment on SK-OV-3, 1.72 µM; in the experiment with SK-MEL-2, 0.3 µM.

On to `c1ccc(-c2cc(-c3ccsc3)cc(-c3cccs3)n2)nc1`, for which the result in the experiment listed under Bos taurus [3] and in the experiment listed under Bos taurus [4] was Active.

For `c1coc(-c2cc(-c3ccsc3)cc(-c3ccncc3)n2)c1`, the result in the experiment listed under Homo sapiens [1] and in the experiment filed under Homo sapiens [2] was Active.

For `c1coc(-c2cc(-c3ccncc3)nc(-c3cccs3)c2)c1`, the 50% inhibitory concentration (IC50) in the experiment with HCT-15 was found to be 4.18 µM; in the experiment on A549, 10.9 µM; in the experiment on SK-OV-3, 8.69 µM; in the experiment with SK-MEL-2, 5.43 µM.

With `c1cc(-c2cc(-c3ccncc3)nc(-c3ccsc3)c2)ccn1`, the outcome in the experiment listed under Homo sapiens [1] and in the experiment listed under Homo sapiens [2] was Active.

For `c1csc(-c2cc(-c3ccncc3)nc(-c3ccsc3)c2)c1`, the 50% inhibitory concentration (IC50) in the experiment with HCT-15 came out at 3.79 µM; in the experiment with A549, 5.69 µM; in the experiment with SK-OV-3 it was 14.5 µM; in the experiment on SK-MEL-2, 8.94 µM.
